This note sets out measurements from ChEMBL document CHEMBL4304819, “Natural product pectolinarigenin exhibits potent anti-metastatic activity in colorectal carcinoma cells in vitro and in vivo” (2019).

In assay [1] the test system is CT26. Put plainly: Anticlonogenic activity against mouse CT26 cells assessed as reduction in colony formation up to 40 uM incubated for 24 hrs supplemented with fresh medium containing compound every 3 days for 12 days by crystal violet staining-based microscopic analysis. The class given is functional, cell-based. An outline of the steps: (§1)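 Cells seeded at 400–800 per well in 6-well plates; after 24 h, treated with 0–40 μM in fresh medium (with or without compound) replaced every three days for 12 days. Colonies fixed in methanol, stained with 0.5% crystal violet for 15 min and counted by microscope; reported as surviving colonies, mean ± SD of three experiments.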

Assay [2] has as its system HCT-116. Put plainly: Antiproliferative activity against human HCT116 cells assessed as reduction in cell viability up to 40 uM by MTT assay. To be noted: TDE = time-dependent effect. The assay is classed as functional, cell-based. In a few lines:
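Exponentially growing cells (2–6 × 10^3 per well) seeded in 96-well plates for 24 h, then exposed to 0, 2.5, 5, 10, 20, 40 µM for 24, 48 and 72 h. MTT (5 mg/mL stock) added 2–4 h at 37 °C; formazan dissolved in DMSO, absorbance at 570 nm. Three independent experiments.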
(In general: Tetrazolium assays rely on reduction of a dye to a coloured formazan, in cell work by metabolically active cells.)

Assay [3] deals with CT26. In words: Antimetastatic activity against mouse CT26 cells allografted in Balb/c mouse assessed as reduction in abdominal circumference at 25 to 50 mg/kg, ip administered daily for 14 days starting from 6 days post implantation. The assay is classed as functional, organism-based. An outline of the steps: (§2)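 Female BALB/c mice (6–8 weeks) injected ip with 5 × 10^5 CT26 cells; from day 6, randomized (eight per group) to ip vehicle, 25 or 50 mg/kg once daily for 14 days. Abdominal circumference and body weight every 3 days; abdominal nodules counted by eye and weighed; spleens assessed; paraffin tumour sections immunostained (Ki-67, MMP-9, p-Stat3) with DAB detection.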

Assay [4] has as its system CT26. Put plainly: Induction of apoptosis in mouse CT26 cells assessed as increase in Bax/Bcl2 protein ratio up to 40 uM after 48 hrs by Western blot analysis. The assay is classed as functional, cell-based. An outline of the steps: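 CT26 cells exposed 48 h to PEC at 0, 10, 20 and 40 μM, washed twice in cold PBS, lysed in RIPA. Protein measured by Lowry and equalized, run on SDS-PAGE, blotted to PVDF. Blocked 1 h at 37 °C, primary antibodies (Bax, Bcl-2, pro-caspase-3, cleaved caspase-3) overnight at 4 °C, secondary 1 h, ECL detection, densitometry.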
(In general: A western blot detects proteins with antibodies after separation by electrophoresis.)

Assay [5] deals with HCT-116. Put plainly: Induction of apoptosis in human HCT116 cells assessed as necrotic cells at 10 uM after 48 hrs by Annexin V-FITC/propidium iodide staining-based flow cytometric analysis (reference value: 8.24 %). The assay is classed as functional. An outline of the steps:
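Cells (1–2 × 10^5 per well) seeded in six-well plates 24 h, treated at 0–40 μM for 24 h or 48 h, harvested, washed twice in cold PBS, stained with Annexin V-FITC/PI and analysed by flow cytometry; early (Annexin V only) and late (Annexin V and PI) apoptotic fractions quantified; three experiments.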
Background: In flow cytometry, cells or beads pass a laser one at a time.

Assay [6] relates to CT26. In words: Induction of apoptosis in mouse CT26 cells assessed as late apoptotic cells at 20 uM after 48 hrs by Annexin V-FITC/propidium iodide staining-based flow cytometric analysis (reference value: 6.49 %). The class given is functional. In a few lines: (§3)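 CT26 cells seeded at 1–2 × 10^5 per well in six-well plates for 24 h, then exposed to PEC (0–40 μM) for 24 or 48 h. Cells harvested, washed twice in cold PBS, stained with Annexin V-FITC/PI and read by flow cytometry. Early apoptotic = Annexin V+ only; late apoptotic = Annexin V+/PI+. Mean ± SD of three experiments.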

The subject of another assay is SW48. Put plainly: Anticlonogenic activity against human SW48 cells assessed as reduction in colony formation up to 40 uM incubated for 24 hrs supplemented with fresh medium containing compound every 3 days for 12 days by crystal violet staining-based microscopic analysis. The assay is classed as functional, cell-based. In a few lines:
as §1

The subject of assay [7] is CT26. In words: Antimetastatic activity against mouse CT26 cells allografted in ip dosed Balb/c mouse assessed as decrease in CD11b-positive/Gr1-positive myeloid cells level in peripheral blood administered daily for 14 days starting from 6 days post implantation by flow cytometric analysis. The assay is classed as functional, organism-based.
In assay [8] the test system is CT26. In words: Induction of apoptosis in mouse CT26 cells assessed as viable cells at 10 uM after 48 hrs by Annexin V-FITC/propidium iodide staining-based flow cytometric analysis (reference value: 88.9 %). The conditions noted are these: CT26, 48 h, read-out: Activity. The class given is functional. An outline of the steps:
as §3

The test system of assay [9] is CT26. Put plainly: Antimetastatic activity against ip dosed mouse CT26 cells allografted in Balb/c mouse assessed as reduction in number of tumour nodules administered daily for 14 days starting from 6 days post implantation. The assay is classed as functional, organism-based. In a few lines: as §2
Assay [10] concerns HCT-116. Put plainly: Inhibition of colony formation in human HCT116 cells assessed as reduction in size of colonies up to 40 uM incubated for 24 hrs supplemented with fresh medium containing compound every 3 days for 12 days by crystal violet staining-based microscopic analysis. The class given is functional, cell-based. An outline of the steps:
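400–800 cells per well seeded in 6-well plates; after 24 h, PEC (0–40 μM) added. Medium with or without compound replaced every three days for 12 days. Colonies washed in cold PBS, fixed in methanol, stained 15 min with 0.5% crystal violet and counted under a microscope. Mean ± SD of three experiments.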

The structures appear in SMILES notation. Active and inactive are the calls of the source. The calls are words filed in the database; no cut-off is given here.

In the case of `COc1ccc(-c2cc(=O)c3c(O)c(OC)c(O)cc3o2)cc1` [PECTOLINARIGENIN], the inhibition result in the assay with CT26 [1], in the assay with SW48 and in the assay with HCT-116 [10] was “Active” throughout. The inhibition entry in the assay on HCT-116 [2] was “Tde”. Also, the outcome in the assay on CT26 [3] and in the assay with CT26 [4] was Active. The Activity in the assay on HCT-116 [5] was 3.98%; with CT26 [6], 12.4%; in the assay on CT26 [7] it was “Dose-dependent effect”; with CT26 [9] it was “Dose-dependent effect”. Moreover, in the assay on CT26 [8], the viability at 10 µM was found to be 77.1%.
